Screening data (PubChem)
Only some compounds are listed: those with a hit (about 1.2% of all), similar ones and a draw of the others.
CAL PDZ FP-1: blocks peptide binding to the human CAL PDZ domain | 300,000 tested, 0.92% active | inhibition, % at 24.9 µM | Q9HD26 | purified CAL PDZ, TMR-peptide fluorescence polarization, 1 h;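 active = mean inhibition of at least 30% with at least half of replicates also reaching 30%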;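 also: 0% = DMSO neutral control and 100% = excess unlabeled competitor peptide PRC23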
ARNT-TACC3 inh: disruptors of human ARNT/TACC3 interaction. Q9Y6A5. AlphaScreen His-ARNT PAS-B/GST-TACC3 binding, luminescence; TACC3 fragment carries E629A point mutation. inhibition, % at 9.99 µM. 390,000 tested, 0.66% active;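 active = mean inhibition of replicates at least 50% and at least half of replicates each reaching 50%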;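 also: 0% = complete ARNT plus TACC3 wells and 100% = ARNT alone without TACC3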
CAL PDZ FP-2: inhibitors of human CAL PDZ peptide binding; Q9HD26; purified CAL PDZ, TMR-peptide fluorescence polarization, 1 h; inhibition, % at 20 µM; 330,000 tested, 0.02% active; AID 504414;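 active = highest replicate inhibition of at least 40%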;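 also: plate controls were DMSO neutral control wells for no effect and unlabeled competitor peptide control wells for full effect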
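material = purified tagged CAL PDZ domain construct (CerCALP) | buffer or medium = sodium phosphate/NaCl buffer pH 7.4 with TCEP, IgG, Thesit | reagent = TMR-labelled reporter peptide T*-PRC34 bound in PDZ groove | incubation = 1 h room-temperature incubation prior to read | measured by = fluorescence polarization (mP) | evaluation = percent inhibition from loss of millipolarization | control set = unlabelled peptide and DMSO controls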
Active calls of the source: *; · = no result given; + = active, no number.

SMILES	CAL PDZ FP-1	ARNT-TACC3 inh	CAL PDZ FP-2
CN(C)CCCNC(=O)C[C@H]1CC[C@@H](NS(=O)(=O)c2ccc(F)cc2)[C@@H](CO)O1	·	-2	·
Cc1ccc(C)c(OCC(=O)Nc2cc(C)on2)c1	·	-2	-1
CCOc1c(Cl)cc(CNCc2ccccn2)cc1OC	-3	49*	-3
c1ccc2c(c1)CC1(CCCC1)N=C2N1CCOCC1	68*	-4	0
COc1ccccc1-c1ccc(SCc2ccc(C)cc2)nn1	1	·	-2
COC1=CC(=O)c2c(ccc3ncnc(N)c23)C1=O	-3	31*	1
C[C@@H]1CN([C@@H](C)CO)C(=O)c2cccc(NC(=O)c3nc4ccccc4s3)c2O[C@H]1CN(C)S(=O)(=O)c1ccccc1	·	29	·
Cc1ccc(S(=O)(=O)N2CCOCC2)cc1NC(=O)COC(=O)C1(C)CC1(Cl)Cl (stereo not drawn)	-1	0	0
CCN(C(=O)c1cccc(NC(=O)c2ccccc2)c1)C1CCCCC1	57*	-1	-1
COc1ccccc1-c1ccc2c(c1)O[C@H](CN(C)C(C)=O)[C@@H](C)CN([C@@H](C)CO)S2(=O)=O	·	12	·
CC(C)(C)C(=O)Nc1ccccc1C(=O)Nc1ccncc1	0	-1	-1
Cc1ccccc1/C=N/n1c(-c2cc(-c3ccccc3)n[nH]2)n[nH]c1=S	·	-8	-1
CO[C@@H]1CN(C)C(=O)c2ccc(NC(=O)c3cccc(F)c3)cc2OC[C@H](C)N(C)C[C@H]1C	·	-8	·
Cc1noc(C)c1NC(=O)N(C)C[C@H]1OCCCC[C@@H](C)Oc2ccc(NS(=O)(=O)c3ccc(F)cc3)cc2C(=O)N([C@H](C)CO)C[C@H]1C	·	3	·
COC(=O)c1ccc(CN2C(=O)c3ccccc3S2(=O)=O)cc1	55*	-3	·
CC(NC1=CC(=O)c2cccnc2C1=O)C(O)c1ccccc1 (stereo not drawn)	-7	47*	1
Clc1cccc(CNc2nc(-c3cccnc3)nc3ccccc23)c1	·	-1	-5
C[C@H]1CN([C@@H](C)CO)C(=O)Cc2cc(NC(=O)Nc3ccccc3)ccc2O[C@@H]1CN(C)Cc1ccncc1	·	5	·
C[C@H]1CCCCO[C@@H](CN(C)C(=O)C2CCCCC2)[C@@H](C)CN([C@@H](C)CO)C(=O)c2cc(NS(=O)(=O)c3cn(C)cn3)ccc2O1	·	-12	·
CN(/C=C/c1c([N+](=O)[O-])c(=O)n(C)c(=O)n1C)c1ccccc1	86*	+	-7
CC(C)c1ccc(N(CC(=O)N2CCOCC2)S(C)(=O)=O)cc1	86*	-1	-7
O=C(c1ccncc1)N1C[C@H]2[C@@H](c3ccccc31)[C@@H](CO)N2C(=O)Nc1cccc(F)c1	·	6	·
C[C@@H]1CCCCO[C@H](CN(C)S(=O)(=O)c2cccs2)[C@H](C)CN([C@H](C)CO)C(=O)c2cc(NC(=O)Nc3ccc(F)cc3)ccc2O1	·	17	·
COc1ccc(NC(=O)N[C@H]2CC[C@@H](CCn3cc(-c4ccccc4F)nn3)O[C@@H]2CO)cc1	·	-12	·
Cc1sc2nc(SCC(=O)Nc3ccc(S(N)(=O)=O)cc3)[nH]c(=O)c2c1C	44*	-6	0
SMILES	CAL PDZ FP-1	ARNT-TACC3 inh	CAL PDZ FP-2
CN(C)C(=O)c1cccc(-c2ccc3c(c2)[C@H]2[C@H](CCN2C(=O)c2ccncc2)[C@@H](CO)N3C)c1	·	-10	·
Clc1ccc(-c2ccc(CNCc3ccccn3)o2)cc1	2	73*	-2
COCCNC(=O)C[C@H]1C[C@H]2c3cc(NC(=O)C4CCOCC4)ccc3O[C@H]2[C@H](CO)O1	·	-16	·
C[C@@H]1CCCCO[C@@H](CN(C)C(=O)Nc2cccc3ccccc23)[C@@H](C)CN([C@H](C)CO)C(=O)c2cc(NC(=O)Nc3ccccc3)ccc2O1	·	-2	·
COc1ccc(S(=O)(=O)Nc2ccc3c(c2)C(=O)N([C@H](C)CO)C[C@H](C)[C@H](CN(C)Cc2ccc4c(c2)OCO4)OCCCC[C@H](C)O3)cc1	·	8	·
CC(=O)N(C)C[C@H]1Oc2ncc(-c3ccc(F)cc3)cc2C(=O)N([C@@H](C)CO)C[C@@H]1C	·	4	·
O=C(Nc1nccs1)c1nc[nH]c1C(=O)NCc1ccccc1	1	29	-1
O=C(CNc1ccccc1)c1ccc([N+](=O)[O-])cc1	-3	0	0
O=C1c2cccnc2C(=O)N1Cc1ccc(F)cc1S(=O)(=O)NCc1ccco1	-1	24	-2
